In ChEMBL document CHEMBL1944534, “New heterocyclic compounds from 1,2,4-triazole and 1,3,4-thiadiazole class bearing diphenylsulfone moieties. Synthesis, characterization and antimicrobial activity evaluation” (2012):
In brackets after ≈: the same amount, converted by molar mass.

Key:
Type in all cases: functional
Staphylococcus aureus = test: Antibacterial activity against Staphylococcus aureus ATCC 25923 after 20 hrs by broth microdilution method; details: ATCC 25923, 20 h
Method in brief: (§1)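 MIC by two-fold dilution series (1/2 to 1/1024) of a 2048 µg/mL DMSO stock in cation-adjusted Müller-Hinton broth. Inoculum from colonies of 24 h Columbia blood agar culture, adjusted to 0.5 McFarland, diluted to 1 × 10^6 CFU/mL and added 1:1 to compound broth. Incubated 37 °C, 20 h. MIC is the lowest concentration with no turbidity or growth button, read by eye. Run in duplicate.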

Acinetobacter baumannii = test: Antibacterial activity against Acinetobacter baumannii ATCC 19606 after 20 hrs by broth microdilution method; details: ATCC 19606 = CIP 70.34 = JCM 6841, 20 h; method in brief: as §1
Enterobacter cloacae = test: Antibacterial activity against Enterobacter cloacae ATCC 49141 after 20 hrs by broth microdilution method; details: ATCC 49141, 20 h; method in brief: as §1
Pseudomonas aeruginosa = test: Antibacterial activity against Pseudomonas aeruginosa ATCC 27853 after 20 hrs by broth microdilution method; details: ATCC 27853, 20 h; method in brief: as §1
Escherichia coli = test: Antibacterial activity against Escherichia coli ATCC 25922 after 20 hrs by broth microdilution method; details: ATCC 25922, 20 h; method in brief: as §1
Bacillus cereus = test: Antibacterial activity against Bacillus cereus ATCC 13061 after 20 hrs by broth microdilution method; details: ATCC 13061, 20 h; method in brief: as §1
Candida albicans = test: Antifungal activity against Candida albicans ATCC 90028 after 24 hrs by broth microdilution method; details: ATCC 90028, 24 h
Method in brief: (§2)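 Two-fold dilutions (1/2 to 1/1024) of a 2048 µg/mL DMSO stock made in Sabouraud broth. Yeast inoculum from colonies of 24 h Sabouraud dextrose agar culture, 0.5 McFarland, diluted in sterile water to 10^5 CFU/mL and added in equal volume to broth. Incubated 37 °C, 24 h (C. albicans) or 48 h (C. parapsilosis). MIC read by eye as lowest concentration without turbidity or growth button. Run in duplicate.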

Candida parapsilosis = test: Antifungal activity against Candida parapsilosis ATCC 22019 after 48 hrs by broth microdilution method; details: Lodderomyces parapsilosis, ATCC 22019, 48 h; method in brief: as §2

O=C(NNC(=S)Nc1ccc(OC(F)(F)F)cc1)c1ccc(S(=O)(=O)c2ccccc2)cc1
MIC (Staphylococcus aureus): 256 µg/mL (≈ 517 µM) | MIC (Acinetobacter baumannii): 64 µg/mL (≈ 129 µM) | MIC (Enterobacter cloacae): 128 µg/mL (≈ 258 µM) | MIC (Pseudomonas aeruginosa): 64 µg/mL (≈ 129 µM) | MIC (Escherichia coli): 128 µg/mL (≈ 258 µM) | MIC (Bacillus cereus): 32 µg/mL (≈ 64.6 µM) | MIC (Candida albicans): 64 µg/mL (≈ 129 µM) | MIC (Candida parapsilosis): 64 µg/mL (≈ 129 µM)

O=C(NNC(=S)Nc1ccc(OC(F)(F)F)cc1)c1ccc(S(=O)(=O)c2ccc(Br)cc2)cc1
MIC (Staphylococcus aureus): 512 µg/mL (≈ 891 µM) | MIC (Acinetobacter baumannii): 64 µg/mL (≈ 111 µM) | MIC (Enterobacter cloacae): 128 µg/mL (≈ 223 µM) | MIC (Pseudomonas aeruginosa): 64 µg/mL (≈ 111 µM) | MIC (Escherichia coli): 128 µg/mL (≈ 223 µM) | MIC (Bacillus cereus): 32 µg/mL (≈ 55.7 µM) | MIC (Candida albicans): 64 µg/mL (≈ 111 µM) | MIC (Candida parapsilosis): 64 µg/mL (≈ 111 µM)

COc1cc(NC(=S)NNC(=O)c2ccc(S(=O)(=O)c3ccccc3)cc2)cc(OC)c1OC
MIC (Staphylococcus aureus): 128 µg/mL (≈ 255 µM) | MIC (Acinetobacter baumannii): 32 µg/mL (≈ 63.8 µM) | MIC (Enterobacter cloacae): 128 µg/mL (≈ 255 µM) | MIC (Pseudomonas aeruginosa): 64 µg/mL (≈ 128 µM) | MIC (Escherichia coli): 128 µg/mL (≈ 255 µM) | MIC (Bacillus cereus): 16 µg/mL (≈ 31.9 µM) | MIC (Candida albicans): 64 µg/mL (≈ 128 µM) | MIC (Candida parapsilosis): 64 µg/mL (≈ 128 µM)

COc1cc(NC(=S)NNC(=O)c2ccc(S(=O)(=O)c3ccc(Br)cc3)cc2)cc(OC)c1OC
MIC (Staphylococcus aureus): 128 µg/mL (≈ 221 µM) | MIC (Acinetobacter baumannii): 32 µg/mL (≈ 55.1 µM) | MIC (Enterobacter cloacae): 128 µg/mL (≈ 221 µM) | MIC (Pseudomonas aeruginosa): 64 µg/mL (≈ 110 µM) | MIC (Escherichia coli): 128 µg/mL (≈ 221 µM) | MIC (Bacillus cereus): 16 µg/mL (≈ 27.6 µM) | MIC (Candida albicans): 64 µg/mL (≈ 110 µM) | MIC (Candida parapsilosis): 64 µg/mL (≈ 110 µM)

O=S(=O)(c1ccccc1)c1ccc(-c2n[nH]c(=S)n2-c2ccc(OC(F)(F)F)cc2)cc1
MIC (Staphylococcus aureus): 256 µg/mL (≈ 536 µM) | MIC (Acinetobacter baumannii): 32 µg/mL (≈ 67 µM) | MIC (Enterobacter cloacae): 128 µg/mL (≈ 268 µM) | MIC (Pseudomonas aeruginosa): 64 µg/mL (≈ 134 µM) | MIC (Escherichia coli): 128 µg/mL (≈ 268 µM) | MIC (Bacillus cereus): 32 µg/mL (≈ 67 µM) | MIC (Candida albicans): 128 µg/mL (≈ 268 µM) | MIC (Candida parapsilosis): 64 µg/mL (≈ 134 µM)

O=S(=O)(c1ccc(Br)cc1)c1ccc(-c2n[nH]c(=S)n2-c2ccc(OC(F)(F)F)cc2)cc1
MIC (Staphylococcus aureus): 512 µg/mL (≈ 920 µM) | MIC (Acinetobacter baumannii): 32 µg/mL (≈ 57.5 µM) | MIC (Enterobacter cloacae): 256 µg/mL (≈ 460 µM) | MIC (Pseudomonas aeruginosa): 64 µg/mL (≈ 115 µM) | MIC (Escherichia coli): 256 µg/mL (≈ 460 µM) | MIC (Bacillus cereus): 32 µg/mL (≈ 57.5 µM) | MIC (Candida albicans): 128 µg/mL (≈ 230 µM) | MIC (Candida parapsilosis): 64 µg/mL (≈ 115 µM)

COc1cc(-n2c(-c3ccc(S(=O)(=O)c4ccccc4)cc3)n[nH]c2=S)cc(OC)c1OC
MIC (Staphylococcus aureus): 128 µg/mL (≈ 265 µM) | MIC (Acinetobacter baumannii): 32 µg/mL (≈ 66.2 µM) | MIC (Enterobacter cloacae): 128 µg/mL (≈ 265 µM) | MIC (Pseudomonas aeruginosa): 64 µg/mL (≈ 132 µM) | MIC (Escherichia coli): 128 µg/mL (≈ 265 µM) | MIC (Bacillus cereus): 16 µg/mL (≈ 33.1 µM) | MIC (Candida albicans): 64 µg/mL (≈ 132 µM) | MIC (Candida parapsilosis): 32 µg/mL (≈ 66.2 µM)

COc1cc(-n2c(-c3ccc(S(=O)(=O)c4ccc(Br)cc4)cc3)n[nH]c2=S)cc(OC)c1OC
MIC (Staphylococcus aureus): 128 µg/mL (≈ 228 µM) | MIC (Acinetobacter baumannii): 32 µg/mL (≈ 56.9 µM) | MIC (Enterobacter cloacae): 128 µg/mL (≈ 228 µM) | MIC (Pseudomonas aeruginosa): 64 µg/mL (≈ 114 µM) | MIC (Escherichia coli): 128 µg/mL (≈ 228 µM) | MIC (Bacillus cereus): 8 µg/mL (≈ 14.2 µM) | MIC (Candida albicans): 64 µg/mL (≈ 114 µM) | MIC (Candida parapsilosis): 16 µg/mL (≈ 28.4 µM)

O=S(=O)(c1ccccc1)c1ccc(-c2nnc(Nc3ccc(OC(F)(F)F)cc3)s2)cc1
MIC (Staphylococcus aureus): 512 µg/mL (≈ 1070 µM) | MIC (Acinetobacter baumannii): 32 µg/mL (≈ 67 µM) | MIC (Enterobacter cloacae): 128 µg/mL (≈ 268 µM) | MIC (Pseudomonas aeruginosa): 64 µg/mL (≈ 134 µM) | MIC (Escherichia coli): 128 µg/mL (≈ 268 µM) | MIC (Bacillus cereus): 32 µg/mL (≈ 67 µM) | MIC (Candida albicans): 64 µg/mL (≈ 134 µM) | MIC (Candida parapsilosis): 64 µg/mL (≈ 134 µM)

O=S(=O)(c1ccc(Br)cc1)c1ccc(-c2nnc(Nc3ccc(OC(F)(F)F)cc3)s2)cc1
MIC (Staphylococcus aureus): 512 µg/mL (≈ 920 µM) | MIC (Acinetobacter baumannii): 32 µg/mL (≈ 57.5 µM) | MIC (Enterobacter cloacae): 128 µg/mL (≈ 230 µM) | MIC (Pseudomonas aeruginosa): 64 µg/mL (≈ 115 µM) | MIC (Escherichia coli): 128 µg/mL (≈ 230 µM) | MIC (Bacillus cereus): 32 µg/mL (≈ 57.5 µM) | MIC (Candida albicans): 128 µg/mL (≈ 230 µM) | MIC (Candida parapsilosis): 64 µg/mL (≈ 115 µM)

COc1cc(Nc2nnc(-c3ccc(S(=O)(=O)c4ccccc4)cc3)s2)cc(OC)c1OC
MIC (Staphylococcus aureus): 512 µg/mL (≈ 1060 µM) | MIC (Acinetobacter baumannii): 32 µg/mL (≈ 66.2 µM) | MIC (Enterobacter cloacae): 128 µg/mL (≈ 265 µM) | MIC (Pseudomonas aeruginosa): 64 µg/mL (≈ 132 µM) | MIC (Escherichia coli): 128 µg/mL (≈ 265 µM) | MIC (Bacillus cereus): 16 µg/mL (≈ 33.1 µM) | MIC (Candida albicans): 64 µg/mL (≈ 132 µM) | MIC (Candida parapsilosis): 64 µg/mL (≈ 132 µM)

COc1cc(Nc2nnc(-c3ccc(S(=O)(=O)c4ccc(Br)cc4)cc3)s2)cc(OC)c1OC
MIC (Staphylococcus aureus): 512 µg/mL (≈ 910 µM) | MIC (Acinetobacter baumannii): 32 µg/mL (≈ 56.9 µM) | MIC (Enterobacter cloacae): 128 µg/mL (≈ 228 µM) | MIC (Pseudomonas aeruginosa): 64 µg/mL (≈ 114 µM) | MIC (Escherichia coli): 64 µg/mL (≈ 114 µM) | MIC (Bacillus cereus): 16 µg/mL (≈ 28.4 µM) | MIC (Candida albicans): 64 µg/mL (≈ 114 µM) | MIC (Candida parapsilosis): 64 µg/mL (≈ 114 µM)

NCC[C@H](O)C(=O)N[C@@H]1C[C@H](N)[C@@H](O[C@H]2O[C@H](CN)[C@@H](O)[C@H](O)[C@H]2O)[C@H](O)[C@H]1O[C@H]1O[C@H](CO)[C@@H](O)[C@H](N)[C@H]1O [AMIKACIN]
MIC (Staphylococcus aureus): 2 µg/mL (≈ 3.42 µM) | MIC (Pseudomonas aeruginosa): 2 µg/mL (≈ 3.42 µM) | MIC (Escherichia coli): 2 µg/mL (≈ 3.42 µM)

OC(Cn1cncn1)(Cn1cncn1)c1ccc(F)cc1F [FLUCONAZOLE]
MIC (Candida parapsilosis): 2 µg/mL (≈ 6.53 µM)
